# High-throughput results: PubChem, Johns Hopkins Ion Channel Center
# KCNK9 block = human KCNK9 channel inhibition | Q9NPC2 | AID 488922 | B-score at 10 µM | HEK293 KCNK9, FluxOR thallium flux fluorescence; active compounds read low | 310,000 tested, 1.2% active;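 active = ratio B-score over 3 SD below the library mean, with starting fluorescence within 5 SD of its mean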;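 note: negative B-score means less thallium flux so channel inhibition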
# KCNQ1 block = human KCNQ1 channel inhibition; P51787; 310,000 tested, 1.3% active; AID 2642; B-score at 10 µM; CHO-K1 KCNQ1, FluxOR thallium flux fluorescence; active compounds read high;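 active = compounds whose thallium flux B-score, printed positive for inhibition, exceeds three library SD while starting fluorescence stays within three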;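 note: channel opened by potassium depolarization with thallium stimulus after 20 min compound exposure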
# Target sequence (P51787 whole entry, looked up): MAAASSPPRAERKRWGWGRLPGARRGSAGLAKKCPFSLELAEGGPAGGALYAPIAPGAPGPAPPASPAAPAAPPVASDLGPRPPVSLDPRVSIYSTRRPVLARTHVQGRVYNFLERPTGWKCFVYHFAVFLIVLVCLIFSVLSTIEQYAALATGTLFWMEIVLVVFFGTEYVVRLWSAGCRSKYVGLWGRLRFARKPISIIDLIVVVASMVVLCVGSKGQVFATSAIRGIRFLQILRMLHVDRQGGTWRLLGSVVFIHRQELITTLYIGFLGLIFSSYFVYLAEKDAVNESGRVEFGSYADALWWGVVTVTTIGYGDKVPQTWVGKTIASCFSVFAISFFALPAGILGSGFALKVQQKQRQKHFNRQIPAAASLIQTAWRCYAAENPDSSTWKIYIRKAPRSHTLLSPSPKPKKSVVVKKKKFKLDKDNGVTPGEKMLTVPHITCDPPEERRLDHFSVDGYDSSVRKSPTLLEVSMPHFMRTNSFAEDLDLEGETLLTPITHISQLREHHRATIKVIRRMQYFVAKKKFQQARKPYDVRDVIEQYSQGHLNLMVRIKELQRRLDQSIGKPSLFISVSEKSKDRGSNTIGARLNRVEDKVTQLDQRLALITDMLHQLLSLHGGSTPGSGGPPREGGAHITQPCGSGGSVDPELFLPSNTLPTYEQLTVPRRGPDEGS
# KCNQ1 act = potentiates or activates the human KCNQ1 potassium channel | CHO-K1 KCNQ1, thallium flux FluxOR fluorescence; active compounds read high | B-score at 10 µM | 310,000 tested, 0.35% active | AID 2648;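 active = fluorescence ratio B-score, a plate-corrected score, at least three library SD, with initial intensity B-score within 5 SD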
#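 Test system: CHO-K1 cells stably expressing KCNQ1 / Medium: assay buffer / Also added: depolarizing K+/Tl+ stimulus, K2SO4 and Tl2SO4 each 12.5 mM in 5x stock / Incubation: 90 min dye loading and 20 min compound exposure, both at room temperature / Signal: thallium influx via FluxOR fluorescence, kinetic imaging / Evaluation: B score of baseline-normalized fluorescence ratio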
# hERG rescue = hERG (human) protection from proarrhythmic block; activation (rescue from dofetilide block), less the hit threshold, % at 10 µM; 310,000 tested, 0.51% active; CHO-hERG, FluxOR thallium flux, dofetilide IC70 present; Q12809;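 active = activation above the mean of controls blocked by dofetilide plus 5 SD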;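 note: thallium influx through hERG after potassium depolarization seen as dye fluorescence rise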
# KCNK3 inh = human KCNK3 channel inhibition, primary screen. O14649. CHO-KCNK3 thallium flux, FluxOR fluorescence; active compounds read low. B-score at 10 µM. 340,000 tested, 0.84% active;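 active = B-score under library mean minus 4 SD, starting fluorescence ratio at most library mean plus 5 SD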;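 note: more negative B-score means stronger inhibition of thallium flux through KCNK3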
# * hit, by the source's call; i = inactive; / = not tested or not shown. This is a sample that favours compounds with a hit; in the whole collection about 3.1% have one here.
SMILES,KCNK9 block,KCNQ1 block,KCNQ1 act,hERG rescue,KCNK3 inh
Cc1cc(=O)[nH]c(N2CCN(Cc3ccccc3)CC2)n1,i,i,i,-7.8,i
COc1cc(C(=O)Nn2cnnc2)ccc1OC(F)F,i,i,i,-4.3,i
COc1ccc(CNc2oc(-c3cccc4ccccc34)nc2C#N)cc1,-7.29*,i,i,-5.7,i
Cc1cc2c(=O)n(CC(=O)N3CCN(c4ccccc4)CC3)cnc2s1,/,/,/,/,i
COc1ccc(-n2c(C)nc3c(cnn3-c3ccc(Cl)cc3)c2=O)cc1,i,i,i,6.8*,i
Cc1ccc(NC(=S)Nc2ccc(Cl)c(Cl)c2)c(OC(F)F)c1,i,9*,i,-35.0,i
CC(C)(C)n1nnnc1C(c1ccncc1)N(Cc1ccccc1)Cc1ccco1 (stereo not drawn),i,i,i,-12.6,i
COc1ccccc1NC(=O)c1ccccc1C(=O)O,i,i,i,-1.9,i
Cc1ccc(C(C)n2cc(C(=O)NCc3ccccn3)nn2)cc1 (stereo not drawn),i,i,i,-9.0,i
CC[n+]1c(/C=C(\C)SC)sc2ccccc21,i,i,i,-1.4,i
CN1CCc2c(sc(NC(=O)c3cc4cc([N+](=O)[O-])ccc4s3)c2C(N)=O)C1,i,i,i,-13.0,/
Cc1ccc(C(=O)Nc2cccc(NC(=O)CN3CCCCC3)c2)cc1,i,i,i,-7.9,i
COc1cccc(C(=O)Nc2ccc(C(=O)c3ccccc3)cc2)c1,-7.75*,i,i,-8.6,i
O=C(CC(c1ccccc1)c1ccccc1)Nc1ncn[nH]1,i,i,24*,-1.5,i
CCN(CC)c1ccc2cc(-c3nc4ccccc4[nH]3)c(=O)oc2c1,i,27*,i,-52.7,i
COc1ccc(N2CCN(C(=O)COC(=O)CNC(=O)c3cccc(OC(F)F)c3)CC2)cc1,/,/,/,/,i
O=C(Nc1cccc([N+](=O)[O-])c1)c1ccc2ccccc2c1O,i,6*,i,-17.6,i
CS(=O)(=O)c1sc(C#N)c2c1C(=O)CC(c1ccccc1)C2 (stereo not drawn),i,i,27*,-9.8,i
O=C(O)c1cccc(-c2ccccc2)c1O,/,/,/,/,i
COc1ccc2c(CCNC(=O)c3ccc([N+](=O)[O-])cc3)c[nH]c2c1,i,i,i,-1.1,i
COc1ccc(-c2nsc3c(N4CCCCC4)ncnc23)cc1,i,i,i,8.0*,i
COC(=O)c1ccccc1-c1ccc(/C=N/Nc2nc(N3CCCC3)nc(N3CCCC3)n2)o1,i,6*,i,-13.8,i
CC(C)(C)c1ccc(Oc2ccc(N)cn2)cc1,i,i,21*,-1.0,i
COc1ccc(C)cc1NC(=O)C(OC(=O)CNC(=O)c1cccc(F)c1)c1ccccc1 (stereo not drawn),i,i,i,-3.8,i
CN(C)C(=O)CN1C(=O)C2CC=C(Cl)CC2C1=O (stereo not drawn),i,i,i,-10.0,i
SMILES,KCNK9 block,KCNQ1 block,KCNQ1 act,hERG rescue,KCNK3 inh
O=C(NC(=S)Nc1ccccc1Br)c1ccco1,i,i,9*,2.9,i
COc1ccc(-c2nn(-c3ccccc3)cc2C(=O)NCCCn2ccnc2)cc1,i,i,i,-1.6,i
CC(=O)c1c(N2CCN(C)CC2)nc(=S)n(Cc2ccccc2)c1C,i,i,i,-2.9,i
O=C(N/N=C/c1cccnc1)c1ccccc1OCc1ccc(Cl)cc1,-6.87*,i,i,-4.5,/
CCOC(=O)CSc1cc(CS(=O)c2ccc(Cl)cc2)nc(-c2ccccc2)n1 (stereo not drawn),i,i,i,-9.3,i
COCCN(CCOC)Cc1c(O)ccc2c3c(c(=O)oc12)CCC3,-7.11*,i,i,-7.2,i
O=C(Cc1ccccc1)N/N=C/c1cc(Br)cc(Br)c1O,i,i,i,-6.8,i
CC(C)N1CCc2c(sc(NC(=O)c3cc4cc([N+](=O)[O-])ccc4s3)c2C(N)=O)C1,i,6*,i,-13.3,i
CN(CCNC(=O)CCCOc1cc(=O)n(C)c2ccccc12)Cc1ccccc1,i,i,i,-5.8,i
CN(Cc1nc(Cc2ccccc2F)no1)Cc1cccc2ncccc12,i,i,i,-7.2,i
CCOc1ccccc1N(CC(=O)OC)S(C)(=O)=O,i,i,i,4.6*,i
CCOC(=O)C1CCCN(C(=S)NC2CCCC2)C1 (stereo not drawn),i,i,i,-11.9,i
O=C(Nc1ccccc1NC(=O)c1ccccc1F)c1ccccc1F,i,i,i,-4.0,i
O=[N+]([O-])c1cc(S(=O)(=O)Nc2ccccc2)ccc1NCc1cccnc1,i,i,i,-7.4,i
Cc1cc(C)c2nc(NNC(=O)c3cc(=O)c4ccccc4o3)sc2c1,i,i,i,-11.7,i
COc1ccc(/C(C)=N/NC(=S)NCCc2ccccc2)c(O)c1,i,i,i,-11.3,i
Cc1ccc(-n2nnnc2SCC(=O)NC(C(=O)O)(c2ccccc2)c2ccccc2)cc1C,i,i,i,-7.1,i
CCN(CC)CCN(C(=O)c1ccc2c(c1)CCCC2)c1nc2ccc(C)cc2s1,i,12*,i,-30.6,i
Cc1ccccc1C(=O)N/N=C/c1cccc2ccccc12,i,i,i,-9.9,i
CC1(C)Oc2ccc(C(=O)Nc3ccccc3)cc2N(CC#N)C1=O,i,i,i,-8.6,i
CCn1c(=O)c(-[n+]2ccccc2)c(O)c2ccccc21,i,i,i,8.3*,i
Cc1cc(OCc2nc(-c3ccncc3)no2)cc(C)c1Cl,i,i,i,-9.0,i
CCOC(=O)c1ccccc1NC(=S)N1CCC(C)CC1,i,i,i,-5.8,i
Cc1ccccc1NS(=O)(=O)c1cc(C(=O)NCCSC2CCCCC2)ccc1C,-8.03*,i,i,-6.9,i
Oc1ccc(C[C@H]2CNCCN2CCC23CC4CC(CC(C4)C2)C3)cc1,i,6*,i,-3.4,i
C=CCN1C(=O)S/C(=C/c2ccc(Sc3nc4ccccc4[nH]3)o2)C1=O,i,6*,i,-3.1,i
O=C(NC(=S)Nc1ccccc1N1CCCC1)c1ccc(F)cc1,i,i,i,-9.4,i
CC(C)c1nc2sc3c(=O)[nH]c(=S)[nH]c3c2c2c1CCC2,i,i,21*,-3.5,/
Cc1nn(-c2ccccc2)c(N2CCCC2)c1/C=N/NC(=O)c1cccc(S(=O)(=O)Nc2ccc(Cl)cc2)c1,i,7*,i,-2.4,i
CCOc1ccccc1NC(=O)C(=O)CC(=O)c1ccc(OC)cc1,i,i,14*,15.1*,i
